# Rows were chosen to be rich in hits. Some 2.2% of all compounds tested hit in one or more screens of this group.
# Tn7 DDE FP: inhibitors of Tn7 peptide binding to human fibrin DD(E); P02675; FP displacement of FITC-Tn7 peptide from fibrin DD(E); 0% = median of compound wells per plate; inhibition, % at 8.3 µM; 0.13% of 370,000 active;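 active = inhibition above the mean of compounds falling within the control limits plus 3 SD of them, cut at about 14% in these data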;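 also: 0% = plate median of compound wells and 100% = 10 µM Aha-Tn7 peptide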
# Target sequence (P02675 whole entry, looked up): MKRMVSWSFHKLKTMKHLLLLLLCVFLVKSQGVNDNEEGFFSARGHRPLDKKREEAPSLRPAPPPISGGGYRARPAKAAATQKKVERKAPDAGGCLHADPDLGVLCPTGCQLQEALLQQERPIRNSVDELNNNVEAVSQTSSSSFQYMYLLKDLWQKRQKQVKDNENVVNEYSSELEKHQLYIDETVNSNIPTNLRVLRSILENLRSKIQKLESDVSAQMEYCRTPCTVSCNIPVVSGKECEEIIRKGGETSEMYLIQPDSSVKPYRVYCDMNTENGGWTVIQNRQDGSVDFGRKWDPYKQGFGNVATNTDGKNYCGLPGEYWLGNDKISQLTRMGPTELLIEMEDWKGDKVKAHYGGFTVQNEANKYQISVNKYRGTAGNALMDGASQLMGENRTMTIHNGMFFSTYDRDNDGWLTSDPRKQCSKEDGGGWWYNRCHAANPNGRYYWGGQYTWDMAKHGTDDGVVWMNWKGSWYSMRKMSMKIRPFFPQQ
#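 system = human fibrin DD(E) protein | quantity = DD(E) 2 µM final | medium = Tris/NaCl/CaCl2 buffer, pH 7.8 | also added = labelled Tn7 tracer, 0.1 µM | compound dosing = single point at 8.3 µM | timing = compound with protein 10 min, then 3 h after probe, room temperature | signal = FP measurement | benchmarks = Aha-Tn7 high control | repeats = one replicate per compound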
# SKN-1 block: inhibitors of C. elegans SKN-1; inhibition, % at 21.8 µM; C. elegans VP596 Pgst-4::GFP/RFP ratio, acrylamide-induced, 24 h; 0.49% of 360,000 active;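 active = interference check ratio from 0.5 to 1.5 plus GFP to RFP signal ratio inhibition reaching or exceeding a fixed threshold, cut at about 30% in these data, passing the limit was not always enough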
# MT1-MMP act inh: MT1-MMP (human) activation inhibition | P50281 | HT1080 RFP-PRO-GFP cells, GFP/RFP ratio fluorescence, overnight; percent of plate control window, DMSO zero | GFP/RFP ratio change, % at 20 µM | 0.061% of 360,000 active | AID 651647;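 active = GFP/RFP ratio change of at least 30% with cell ATP level not reduced by more than half and red fluorescence within 50% of control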
#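 Test system: HT1080 cells expressing an RFP-PRO-GFP fluorescent reporter construct / Compound dosing: single-point 20 µM compound, 1% DMSO / Schedule: cells overnight before dosing, compound overnight, 37 °C, 5% CO2 / Evaluation: GFP/RFP fluorescence ratio / Control set: DMSO and RFP-L50D-GFP cell wells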
# KLK7 zymogen act: proKLK7 (human) activation, primary screen | P49862 | purified proKLK7, EDANS-DABCYL substrate fluorescence; 100% is mature enzyme control, 0% vehicle | activation, % at 7 µM | 0.9% of 370,000 active | AID 652039;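 active = activation above the mean of all tested compounds plus 3 SD, computed per campaign excluding outliers beyond control limits, cut at about 13% in these data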
# Tn6 DDE FP: disrupts Tn6 cyclic peptide binding to fibrin D-Dimer-E complex | Fibrin DD(E) TRITC-Tn6 fluorescence polarization displacement | P02675 | 0.21% of 370,000 active | inhibition, % at 8.3 µM | AID 720509;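 active = inhibition above a per-campaign cutoff: mean of compounds within control limits plus 3 SD, cut at about 15% in these data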;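 also: 0% = median of all compound wells on the plate and 100% = blocking peptide control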
# Neddylation inh: inhibitors of human cullin neddylation. P61081+Q13564. 0.58% of 360,000 active. calls only at 25 µM. TR-FRET cullin neddylation, biochemical; in the data active = inhibition above about 36%
# Active calls of the source: *; i = inactive; / = not tested or not shown; + = active, no number.
SMILES,Tn7 DDE FP,SKN-1 block,MT1-MMP act inh,KLK7 zymogen act,Tn6 DDE FP,Neddylation inh
CCC(=O)N1CCN(c2ccc(NC(=O)c3cc4ccccc4o3)cc2Cl)CC1,-5.1,30.7*,-15.4,0.6,-4.6,i
COc1ccc(/C=C/c2ccc(=O)n(Cc3ccccc3)n2)cc1,8.7,14.1,-1.7,-2.5,-2.1,+
COc1cccc(-c2nnc(-c3ccco3)o2)c1,-8.3,11.8,-0.3,0.6,4.7,/
Cc1cc(C)n2nc(-c3ccc(F)cc3)cc2n1,0.8,20.6,0.1,0.1,1.1,i
C=CCn1c(-c2ccc(OC)c(OC)c2)cs/c1=N\c1ccccn1,1.4,33.0,-1.6,0.3,2.5,i
O=C(Nc1ccc(Cl)cn1)c1cc2c(s1)-c1ccccc1OC2,5.8,37.8*,0.1,-18.3,3.9,/
COc1ccc(-c2nnc(-c3cc4ccccc4oc3=O)o2)cc1,1.0,7.4,4.0,-0.7,-5.6,/
CCNC(=S)N(CCN(C)C)Cc1cc2cc3c(cc2[nH]c1=O)OCO3,-6.5,12.5,-0.2,3.7,6.9,+
CCCOc1ccc(-c2nnc(-c3ccco3)o2)cc1,4.8,78.6*,4.3,0.4,0.3,/
N/C(=N\OC(=O)c1ccco1)c1ccc(Br)cc1,-3.9,50.2*,1.5,0.4,-4.5,i
Cc1cc(NC(=O)CSc2nc3c(C)ccc(C)c3cc2C#N)no1,-2.5,14.7,-44.1,-0.2,-3.2,i
O=[N+]([O-])c1ccc2nc(N3CCCC3)sc2c1,-5.7,38.9*,1.8,0.6,-0.9,i
CC(=O)Nc1nc2ncccn2c1-c1ccccc1,6.3,/,/,9.6,4.2,/
Cc1c(O)ccc2c(=O)c(Oc3ccccc3)coc12,-9.8,12.6,2.5,-1.7,6.1,i
Cc1ccc(CSc2nnc(-c3cccc4ccccc34)o2)cc1,6.1,-5.7,-2.1,0.2,11.6,+
Cc1cccc(NC(=O)Cn2nc(-c3ccco3)ccc2=O)c1C,0.0,-13.3,-2.0,9.5,-0.5,+
COc1ccc(Br)cc1CNC(=O)CCNC(=O)Cn1ccc2ccccc2c1=O,9.3,1.4,0.3,-0.2,3.7,i
COc1cccc(-c2cc(C(=O)Nc3ccccc3SC)no2)c1,-5.0,-16.3,3.5,-1.1,7.1,/
COCCn1c(C)cc(/C=N/NC(=O)c2cc3ccccc3cc2O)c1C,/,5.9,0.6,/,/,+
CCCN1c2cccc3cccc(c23)S1(=O)=O,6.8,-0.9,-5.2,-0.4,1.2,+
O=C(O)c1cccc(OCCN2CCCC2=O)c1,3.5,0.5,-0.2,0.3,3.8,i
COCCCn1c(=O)c2ccccc2n(Cc2cccc(C)c2)c1=O,-4.1,39.6*,-0.7,0.6,-11.0,i
Cc1c(NC(=O)/C(C#N)=C/c2ccc(-c3ccc(Cl)c(Cl)c3)o2)c(=O)n(-c2ccccc2)n1C,-2.1,46.0*,-3.3,-0.4,-4.2,i
COC(=O)c1ccc(CNC(=O)N2CCN(S(=O)(=O)c3ccc(C)cc3)CC2)cc1,0.9,-6.3,-2.7,0.0,-1.5,i
COc1ccc(N2C(=O)c3ccccc3NC2(C)C)cc1,6.2,-2.8,1.6,5.3,-2.3,/
SMILES,Tn7 DDE FP,SKN-1 block,MT1-MMP act inh,KLK7 zymogen act,Tn6 DDE FP,Neddylation inh
CCOC(=O)CN1C(=O)C(=O)N(Cc2ccccc2)C1=O,7.9,5.8,9.5,-0.2,1.4,i
O=C(Cc1csc(N2CCOCC2)n1)N/N=C/c1ccc(Cl)cc1Cl,0.9,18.8,-8.5,0.5,4.9,i
Nc1ccc(N(CCO)CCO)cc1,-3.1,32.0,-13.2,-0.4,6.7,i
COc1ccc(C2(CNC(=O)CCC(=O)O)CCCC2)cc1OC,-3.3,4.6,-1.4,0.2,0.7,i
CC1(C)Oc2cc3oc(=O)ccc3cc2C[C@@H]1O,-1.0,12.0,-2.0,3.2,-4.2,+
COc1ccc(NC(=O)N2c3ccc(OC)cc3C(C)=CC2(C)C)cc1,5.6,2.5,-3.0,-12.0,4.3,+
CCOC(=O)C1CCN(S(=O)(=O)c2ccc(OC)c(OC)c2)CC1,0.2,2.4,-2.4,-0.1,-4.0,i
COc1ccccc1C(NC(=O)C1CCCCC1)c1c(O)ccc2ccccc12 (stereo unspecified),5.9,-10.9,-2.8,0.2,4.4,i
CC1(C)Cc2c(cnn2-c2cccc(F)c2)C(NC(=O)c2ccc[n+]([O-])c2)C1 (stereo unspecified),2.2,-9.1,-1.0,-0.9,0.3,i
CCOc1ncccc1C(=O)OCC(=O)N1CCN(S(=O)(=O)c2ccc(Cl)cc2)CC1,-3.7,8.6,4.2,-0.2,-3.9,i
O=C(O)CCCC(=O)NCCCc1ccccc1,-5.3,2.0,1.7,0.2,3.3,i
Cc1sc(NC(=O)c2ccco2)c(C(c2ccccc2)N2CCC(C)CC2)c1C (stereo unspecified),2.9,11.1,-5.3,-26.7,-5.8,+
COC(=O)c1ccc(NC(=O)c2ccc(OC(C)=O)c(OC)c2)cc1,3.4,-3.2,4.3,-0.1,1.2,i
Cc1ccc(-c2cc(-c3ccc(Cl)cc3)c(C#N)c(N)n2)o1,-0.1,-2.8,-35.9,2.1,0.0,+
COc1ccccc1CNc1nc(S(=O)(=O)c2ccccc2)c(Cl)s1,3.6,15.0,1.6,0.4,-2.3,i
O=C(/C=C/c1ccccc1)Nc1ccc2c(c1)C(=O)NC2=O,0.8,9.5,1.1,-2.3,-1.1,+
C/C(=N\OCC(=O)N/N=C/c1ccc(C)cc1O)c1cccs1,3.4,-24.5,8.9,-13.9,-3.8,+
COC(=O)c1c[nH]n2c(=O)c(Cl)c(C)nc12,0.0,4.7,-2.9,0.2,-3.4,i
Cc1ccc(C(C)C)c(OCC(=O)NNCC(=O)Nc2cccc(F)c2)c1,-3.0,6.8,1.6,-0.1,-1.2,i
COc1cc(Cn2c(=O)c3c(OC)c(C)cnc3n(C)c2=O)cc(OC)c1,4.1,0.2,-0.3,-0.2,-0.5,i
O=C(CC(=O)Nc1ccccc1)Nc1ccccc1,-2.2,-9.8,5.8,0.4,-9.0,i
c1ccc(-c2noc(CSc3nc4ccccc4o3)n2)cc1,-1.3,43.8*,-2.0,-0.8,0.6,i
COC(=O)c1cn(NC(=O)C2COc3ccccc3O2)c(=O)c2ccccc12 (stereo unspecified),13.2,36.1*,/,-0.2,1.3,i
COCC1CCN(C(=O)c2cc(COc3cccc4cnccc34)on2)CC1,3.8,11.4,-2.7,10.0,2.9,+
COc1ccc(N2C(=O)c3ccccc3NC23CCCCC3)cc1,1.7,5.5,8.4,5.5,-2.9,+

# Compound activity: PubChem, several laboratories
